Measured values published in PMC5575935 (Journal of the American Chemical Society, 2017).
Where a chain is given by its changes, count along the chain named. Blank lines part the entries; values can stand above or below the molecule they belong to.

Key:
[1] = target: T1, MAP2K6 (Homo sapiens, UniProt P52564); test: Z′-LYTE kinase inhibition assay; assay type: biochemical; details: nonelectrophilic analogs relative to EA
T1 sequence (P52564 1-334): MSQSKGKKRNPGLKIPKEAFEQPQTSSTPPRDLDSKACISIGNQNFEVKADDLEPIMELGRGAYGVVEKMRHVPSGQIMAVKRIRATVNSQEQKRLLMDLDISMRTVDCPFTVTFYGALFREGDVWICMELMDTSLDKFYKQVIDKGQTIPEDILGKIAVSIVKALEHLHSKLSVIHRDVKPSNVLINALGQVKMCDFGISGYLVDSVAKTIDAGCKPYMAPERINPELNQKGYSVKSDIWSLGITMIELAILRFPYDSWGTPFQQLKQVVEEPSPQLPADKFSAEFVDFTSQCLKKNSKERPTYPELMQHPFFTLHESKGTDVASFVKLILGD

[2] = target: T1, MAP2K6; test: IDUP library × library selection, enrichment of ligand:protein barcodes; assay type: binding
Procedure, shortened: (§1)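 Kinases were expressed as SNAP fusions by transient transfection of pDEST-SNAP-kinase vectors into HEK293T cells. Each unpurified lysate was labelled with a 31-nt benzylguanine-linked oligonucleotide carrying a unique 6-nt barcode and a common 3′ 8-nt hybridization region. The pooled protein library was combined with 2 pmol of an equimolar library of 136 DNA-linked compounds. IDUP primer extension followed, and extended products encoding protein:ligand pairs were PCR-amplified for barcode enrichment.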

[3] = target: T2, MAP2K6EE (constitutively active MAP2K6 mutant, S207E and T211E) (Homo sapiens, UniProt P52564, S207E/T211E); test: Z′-LYTE kinase activity after preincubation with EA and dialysis; assay type: biochemical; details: MAP2K6EE incubated with 100 µM EA, then dialyzed into EA-free buffer; vs DMSO
T2 sequence (P52564 1-334 S207E/T211E): T1 sequence (P52564 1-334) with S207E, T211E
Procedure, shortened: (§2)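 The kinase, either MAP2K6EE (S207E/T211E) or its C38A variant, was incubated with 100 µM test compound or DMSO. It was then dialyzed to remove free compound. Z′-LYTE kinase activity was measured as a function of kinase concentration.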

[4] = target: T3, C38A point mutant of MAP2K6EE (Homo sapiens, UniProt P52564, C38A/S207E/T211E); test: as above; assay type: biochemical; details: C38A MAP2K6EE preincubated with 100 µM EA, then dialyzed; vs DMSO
T3 sequence (P52564 1-334 C38A/S207E/T211E): T1 sequence (P52564 1-334) with C38A, S207E, T211E
Procedure, shortened: as §2

[5] = tested on: MAP2K6 and other MAP2Ks; test: LanthaScreen Eu binding assays on MAP2K family members; parameters: species or system human; details: LanthaScreen Eu assays and initial IDUP assay
[6] = target: T4, GSK3α (Homo sapiens, UniProt P49840); test: IDUP library × library selection, enrichment of ligand:protein barcodes; assay type: binding
T4 sequence (P49840 whole entry): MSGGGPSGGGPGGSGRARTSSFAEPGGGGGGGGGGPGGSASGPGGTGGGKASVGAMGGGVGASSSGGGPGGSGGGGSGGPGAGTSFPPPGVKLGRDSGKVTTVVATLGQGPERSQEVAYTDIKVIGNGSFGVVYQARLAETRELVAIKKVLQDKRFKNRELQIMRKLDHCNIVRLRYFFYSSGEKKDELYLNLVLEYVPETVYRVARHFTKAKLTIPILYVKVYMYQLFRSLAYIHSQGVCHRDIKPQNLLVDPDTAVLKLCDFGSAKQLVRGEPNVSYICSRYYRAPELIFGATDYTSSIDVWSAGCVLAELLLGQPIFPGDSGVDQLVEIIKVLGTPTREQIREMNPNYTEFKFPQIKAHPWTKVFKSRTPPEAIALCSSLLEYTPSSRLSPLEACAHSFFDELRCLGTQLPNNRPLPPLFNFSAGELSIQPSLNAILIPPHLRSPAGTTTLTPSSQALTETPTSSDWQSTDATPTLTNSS
Procedure, shortened: as §1

[7] = target: T4, GSK3α; test: Z′-LYTE kinase inhibition assay; assay type: biochemical; details: non-DNA tagged ligand

fold weaker inhibition of MAP2K6 than EA [1]: > 30 fold
Structure (SMILES): O=C(O)COc1ccc(C(=O)c2cccs2)c(Cl)c1Cl [tienilic acid]

fold weaker inhibition of MAP2K6 than EA [1]: > 30 fold
Structure (SMILES): CCC(C)C(=O)c1ccc(OCC(=O)O)c(Cl)c1Cl (centres unmarked) [dihydro-ethacrynic acid]

IDUP enrichment [2]: 4.7 fold | apparent loss of kinase activity [3]: 9 fold | loss in inhibition potency [4]: ~ 3.3 fold
Structure (SMILES): C=C(CC)C(=O)c1ccc(OCC(=O)O)c(Cl)c1Cl [EA, ethacrynic acid]
affinity for MAP2K6 compared with other MAP2Ks [5]: higher affinity for MAP2K6 than other MAP2Ks

IDUP enrichment [6]: 4.7 fold | IC50 [7]: 115 nM
Structure (SMILES): Cl.Cn1cc(C2=C(c3c4n(c5ccccc35)CCC(CN)C4)C(=O)NC2=O)c2ccccc21 (centres unmarked) [bisX, bisindolylmaleimide X]
